This note sets out measurements from ChEMBL document CHEMBL1123886 (J Med Chem, 1987).

For data set [1], the system named is P388. Put plainly: Percent increase in life span of the drug-treated tumor-bearing animals vs nontreated tumor-bearing controls with P388 leukemia cells. The data set is classed as functional, Mus musculus. The gist of the method: (§1)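 Groups of 6. Optimal dose is in mg/kg per day. ILSmax is the % lifespan increase over untreated tumor-bearing controls at the optimal dose; above 20% counted significant. Cures are 50-day survivors.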

Data set [2] can be described thus: Lipophilicity (Rm). The format is physicochemical.
The test system of data set [3] is Lewis lung carcinoma cell line. The data set can be described thus: (§2) Optimal dose required to inhibit the LL (Lewis lung carcinoma model) cells in vivo administered intraperitoneally; NA= not active. The data set is classed as functional. An outline of the steps:
(§3)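 Groups of 6. Optimal dose is in mg/kg per day. ILSmax is the % lifespan increase over untreated tumor-bearing controls at the optimal dose; above 40% counted significant. Cures are 60-day survivors.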

For a further data set, the system named is poly[d(A-T)]. Put plainly: Binding constant for poly[d(A-T)] by ethidium bromide displacement.
For another data set, the species on record is Mus musculus. The data set can be described thus: Percent increase in life span of the drug treated tumor bearing animals vs nontreated tumor bearing controls was determined against P388/ADR cells;NA= not active. The format is functional, organism-based. The gist of the method:
(§4)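 Mice were inoculated ip with 10^6 P388 or ADR/P388 cells. OD is the optimal dose in mg/kg per day. ILSmax is the % lifespan increase over untreated tumor-bearing controls at the OD; above 20% is significant. Long-term survival was scored at 50 days.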

Data set [4] concerns P388. The data set can be described thus: Optimal dose required to inhibit the P388 intraperitoneal administration. The data set is classed as functional, Mus musculus. Also on record: unit: mg/kg/day.
Data set [5] concerns P388/ADR. Put plainly: Optimal dose required to inhibit the P388/ADR cells in vivo after intraperitoneal administration. The data set is classed as functional, Mus musculus. More on the design: unit: mg/kg/day.
The next data set relates to HCT-8. Put plainly: Ability to inhibit the growth of human colon tumor HCT-8 cells in vitro. The format is functional, cell-based. The gist of the method:
(§5)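 Cultured leukemia L1210 or human colon tumor HCT-8 cells were exposed to drug for 40 h.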

The test system of data set [6] is Lewis lung carcinoma cell line. The data set can be described thus: Optimal dose required to inhibit the LL Lewis lung carcinoma model cells in vivo administered intraperitoneally. The format is functional, Mus musculus. The gist of the method:
(§6)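 Mice were inoculated iv with 10^6 Lewis lung carcinoma cells. OD is the optimal dose in mg/kg per day. Lifespan increase above 40% is significant, and long-term survival was scored at 60 days.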

The subject of a further data set is L1210. The data set can be described thus: Ability to inhibit the growth of leukemia L1210 cells in vitro. The format is functional, cell-based. Conditions: Mus musculus. The gist of the method: as §5
A short description of data set [7]: The compound was evaluated for its acid dissociation constant. The format is ADME.
Data set [8] concerns P388/ADR. Put plainly: Percent increase in life span, of the drug-treated tumor-bearing animals vs nontreated tumor-bearing controls with P388/ADR cells. The data set is classed as functional, Mus musculus. An outline of the steps: as §1
Data set [9] relates to P388. The data set can be described thus: Percent increase in life span of the drug treated tumor bearing animals vs nontreated tumor bearing controls was determined against P388 leukemia cells; NA = not active. Conditions: Mus musculus. The data set is classed as functional. An outline of the steps: as §4
In data set [10] the test system is P388. Put plainly: Optimal dose required to inhibit the P388 intraperitoneally. The format is functional, Mus musculus. An outline of the steps: as §1
The subject of a further data set is Nucleic Acid. Put plainly: Binding constant (1/M) to poly[d(A-T)] by ethidium bromide displacement. The format is nucleic-acid assay.
In data set [11] the test system is Lewis lung carcinoma cell line. Put plainly: Percent increase in life span of the drug treated tumor bearing animals vs nontreated tumor bearing controls was determined against LL (Lewis lung carcinoma model) cells;NA= not active. The format is functional, Mus musculus. The gist of the method:
as §3

In data set [12] the test system is Lewis lung carcinoma cell line. The data set is described as §2. The data set is classed as functional, Mus musculus. The gist of the method: as §6

Calls of active or inactive are those of the source. No cut-off for these calls is given here.

Broadly, the IC50 is the concentration at which inhibition is half-maximal. Take `CNc1cc(NC(=O)OC)ccc1Nc1c2ccccc2nc2ccc(C)cc12`: the ILS max with P388 [1] was determined as 69. This molecule also displayed a Rm in data set [2] of 0.7. Moreover, the ILS max entry (in data set [3] (Mus musculus); in the data set listed under Mus musculus) was “inactive” throughout. In addition, in the data set on poly[d(A-T)], the Log K came to 5.62. Further, the results for the OD (in the data set with P388 [4]; with P388/ADR [5]; in data set [6]) were 45, 45 and 13.3, respectively. In addition, the IC50 in the data set with HCT-8 came out at 850 nM; in the data set with L1210, 436 nM.
In general, pKa refers to the pH at which an ionisable group is half protonated. For `CNc1cc(NC(=O)OC)ccc1Nc1c2ccccc2nc2ccccc12`, the ILS max in the data set with P388 [1] is given as 132; in data set [3], 112; with P388/ADR [8], 50. Also, the Rm in data set [2] is reported as 0.51. Besides, the Log K in the data set with poly[d(A-T)] is 6.35. Besides, the pKa in data set [7] is 7.95. In addition, the values for the OD (in the data set on P388 [4]; in the data set with P388/ADR [5]; in [6]) were 30, 45 and 30, respectively. Moreover, the values for the IC50 in the data set with HCT-8 and in the data set with L1210 were 290 nM and 284 nM, respectively.
As for `CC(=O)Nc1ccc(Nc2c3ccccc3nc3ccccc23)c(N(C)C)c1`, the Rm in [2] came out at 0.57. In the data set on poly[d(A-T)], the Log K came to 5.58. Also, the pKa in data set [7] was determined as 7.59. Further, the ILS max result with P388 [9] and in the data set listed under Mus musculus was “inactive” in each case. Moreover, the results for the OD in the data set on P388 [4] and in the data set with P388/ADR [5] were 65 and 100, respectively.
In the case of `CNc1cc(NP(=O)(OC)OC)ccc1Nc1c2ccccc2nc2ccccc12`, the OD in the data set with P388 [10] was 13.3. The Rm in data set [2] was 0.32. Besides, the “Log K” value in the data set with Nucleic Acid is given as 6.82. In [7], this molecule returned a pKa of 8.09.
Regarding `CNc1cc(NC(=O)OC)ccc1Nc1c2ccccc2nc2cc(C)ccc12`, the ILS max with P388 [1] worked out at 105; in [11], 58. The Rm in [2] is 0.78. The molecule further yielded a Log K with poly[d(A-T)] of 6.72. For the same molecule, the ILS max result in the data set listed under Mus musculus is “inactive”. For the same molecule, the results for the OD (in the data set on P388 [4]; in the data set with P388/ADR [5]; in [12]) were 8.9, 13.3 and 8.9, respectively. Moreover, the IC50 in the data set with HCT-8 worked out at 270 nM; in the data set on L1210, 152 nM.
